# Experimental data published in ChEMBL document CHEMBL1140127, “Enantiomeric propanolamines as selective N-methyl-D-aspartate 2B receptor antagonists” (J Med Chem, 2008).
# The source made the active and inactive calls.
# Columns and labels:
# [1] = target: Glutamate receptor 3 (Rattus norvegicus) (UniProt P19492); experiment: Inhibition of rat recombinant GluR3 expressed in Xenopus oocytes assessed as inhibition of kainate-induced evoked current at 3 uM by two electrode voltage clamp method; assay type: cell-based; settings: Oocyte
# Glutamate receptor 3 (Rattus norvegicus), sequence (P19492 whole entry): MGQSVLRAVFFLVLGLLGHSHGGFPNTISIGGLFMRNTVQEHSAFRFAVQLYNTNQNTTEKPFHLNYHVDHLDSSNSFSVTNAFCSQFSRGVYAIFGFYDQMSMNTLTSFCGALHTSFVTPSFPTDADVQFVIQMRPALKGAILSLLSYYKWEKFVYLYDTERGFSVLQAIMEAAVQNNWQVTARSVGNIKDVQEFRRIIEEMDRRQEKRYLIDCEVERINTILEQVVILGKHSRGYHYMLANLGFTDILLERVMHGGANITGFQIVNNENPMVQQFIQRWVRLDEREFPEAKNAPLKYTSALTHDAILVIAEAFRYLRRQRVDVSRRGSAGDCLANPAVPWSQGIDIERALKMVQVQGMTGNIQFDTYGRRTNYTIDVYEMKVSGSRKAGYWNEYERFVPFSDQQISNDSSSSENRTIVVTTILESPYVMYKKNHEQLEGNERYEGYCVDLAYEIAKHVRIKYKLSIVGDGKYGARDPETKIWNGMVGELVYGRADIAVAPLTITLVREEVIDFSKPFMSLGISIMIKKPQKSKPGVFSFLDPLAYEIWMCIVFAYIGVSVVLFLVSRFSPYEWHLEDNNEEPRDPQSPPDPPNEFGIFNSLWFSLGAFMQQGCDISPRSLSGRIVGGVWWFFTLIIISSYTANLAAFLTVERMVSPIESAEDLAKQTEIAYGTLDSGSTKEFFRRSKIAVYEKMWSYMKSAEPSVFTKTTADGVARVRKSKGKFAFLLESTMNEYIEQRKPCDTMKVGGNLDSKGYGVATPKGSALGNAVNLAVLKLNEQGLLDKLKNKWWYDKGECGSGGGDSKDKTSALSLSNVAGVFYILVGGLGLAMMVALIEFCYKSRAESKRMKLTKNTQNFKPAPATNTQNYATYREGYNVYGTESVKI
# Summary of the method: (§1)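 Xenopus oocytes injected with 5–10 ng rat receptor cRNA and kept in Barth's solution at 18 °C. Two-electrode voltage clamp at −40 mV and 23 °C, 2–7 days after injection, in 90 NaCl/1 KCl/10 HEPES/0.5 BaCl2 mM at pH 7.3 or 7.6. Agonists: 50 μM kainate for GluR3, GluR4 and GluR2/3; 3 nM domoate for GluR6; 100 μM AMPA for GluR6/KA1. Current expressed as % of control; paired t test.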
# [2] = target: Glutamate receptor 4 (Rattus norvegicus) (UniProt P19493); experiment: Inhibition of rat recombinant GluR4 expressed in Xenopus oocytes assessed as inhibition of kainate-induced evoked current at 3 uM by two electrode voltage clamp method; assay type: cell-based; settings: Oocyte; summary of the method: as §1
# Glutamate receptor 4 (Rattus norvegicus), sequence (P19493 whole entry): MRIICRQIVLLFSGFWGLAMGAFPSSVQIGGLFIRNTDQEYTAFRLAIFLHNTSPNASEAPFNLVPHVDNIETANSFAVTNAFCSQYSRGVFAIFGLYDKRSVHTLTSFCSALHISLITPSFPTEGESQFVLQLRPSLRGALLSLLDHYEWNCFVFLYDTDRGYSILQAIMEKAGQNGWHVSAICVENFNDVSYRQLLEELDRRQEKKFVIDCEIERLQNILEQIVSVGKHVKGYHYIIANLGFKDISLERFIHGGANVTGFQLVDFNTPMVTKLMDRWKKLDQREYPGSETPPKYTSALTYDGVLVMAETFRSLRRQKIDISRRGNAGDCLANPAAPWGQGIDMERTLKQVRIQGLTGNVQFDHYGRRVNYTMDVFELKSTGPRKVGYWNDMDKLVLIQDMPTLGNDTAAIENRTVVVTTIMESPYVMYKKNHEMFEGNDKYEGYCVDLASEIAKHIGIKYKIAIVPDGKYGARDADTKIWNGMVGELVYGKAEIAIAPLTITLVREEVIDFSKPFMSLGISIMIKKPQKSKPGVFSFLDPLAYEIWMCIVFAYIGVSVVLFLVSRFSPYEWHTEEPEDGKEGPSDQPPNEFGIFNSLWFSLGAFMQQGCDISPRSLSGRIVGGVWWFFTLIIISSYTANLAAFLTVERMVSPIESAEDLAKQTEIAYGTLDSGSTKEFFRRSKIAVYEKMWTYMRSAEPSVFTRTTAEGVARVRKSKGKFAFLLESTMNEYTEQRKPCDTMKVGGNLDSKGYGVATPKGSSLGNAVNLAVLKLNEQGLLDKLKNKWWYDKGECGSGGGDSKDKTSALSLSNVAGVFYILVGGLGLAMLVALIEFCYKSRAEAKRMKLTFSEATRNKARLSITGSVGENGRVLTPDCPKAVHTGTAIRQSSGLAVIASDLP
# Mus musculus [3] = species on record: Mus musculus; settings: 3 uM
# Rattus norvegicus [4] = experiment: Anticonvulsant activity in Sprague-Dawley rat assessed as inhibition of electroshock-induced tonic hind limb extension at 30 mg/kg, ip administered 30 mins before electroshock; assay type: functional, organism-based; parameters: dose 30 mg/kg; settings: Hindlimb
# Summary of the method: (§2)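 Male Sprague–Dawley rats, 100–125 g, with 1% lidocaine dropped into each conjunctiva before maximal electroshock. Compound given ip in DMSO 30 min before the stimulus. Tested on three consecutive days: untreated on days 1 and 3, compound on day 2. Duration of tonic hind limb extension scored visually. Vehicle served as negative control and carbamazepine 60 mg/kg as positive control. ANOVA with Bonferroni post hoc test.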
# Brain = experiment: Drug level in rat brain at 30 mg/kg, ip by LC-MS/MS analysis; assay type: ADME, organism-based; parameters: dose 30 mg/kg, route intraperitoneal
# Summary of the method: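 Rats, n = 3 per dose, given 30 mg/kg ip in 2% dimethyl acetamide/98% 5% 2-hydroxypropyl cyclodextrin after overnight fasting. Brain weighed and homogenized on ice in 50 mM phosphate buffer. Homogenate extracted with 5 volumes of cold acetonitrile, then centrifuged. Parent compound quantified by LC-MS/MS in MRM mode against a standard curve.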
# [5] = target: Ionotropic glutamate receptor NMDA 1/2D (Rattus norvegicus) (UniProt P35439+Q62645); experiment: Inhibition of rat recombinant NR1/NR2D receptor expressed in Xenopus oocytes assessed as inhibition of glutamate and glycine-induced evoked current at 3uM by two electrode voltage clamp method; assay type: cell-based; settings: Oocyte
# [6] = target: Sodium-dependent dopamine transporter (Homo sapiens, UniProt Q01959); experiment: Binding affinity to dopamine transporter
# Sodium-dependent dopamine transporter, sequence (Q01959 whole entry): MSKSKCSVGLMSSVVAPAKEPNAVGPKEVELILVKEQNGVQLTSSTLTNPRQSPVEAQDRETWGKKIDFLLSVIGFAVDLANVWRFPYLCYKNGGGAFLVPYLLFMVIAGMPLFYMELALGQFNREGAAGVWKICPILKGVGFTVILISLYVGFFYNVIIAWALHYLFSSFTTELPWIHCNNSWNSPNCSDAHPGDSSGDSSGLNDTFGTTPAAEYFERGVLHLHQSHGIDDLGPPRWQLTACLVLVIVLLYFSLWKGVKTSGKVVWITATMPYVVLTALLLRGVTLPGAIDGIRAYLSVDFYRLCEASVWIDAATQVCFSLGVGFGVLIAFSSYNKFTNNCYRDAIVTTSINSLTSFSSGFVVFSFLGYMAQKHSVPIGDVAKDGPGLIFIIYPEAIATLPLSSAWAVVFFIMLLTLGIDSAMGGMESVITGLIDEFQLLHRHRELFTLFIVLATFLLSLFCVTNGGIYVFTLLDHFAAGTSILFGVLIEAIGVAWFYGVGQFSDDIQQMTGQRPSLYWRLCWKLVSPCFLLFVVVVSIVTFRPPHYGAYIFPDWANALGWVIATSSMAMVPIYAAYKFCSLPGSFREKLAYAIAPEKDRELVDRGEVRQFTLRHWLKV
# [7] = target: Glutamate receptor ionotropic, kainate 2 (Rattus norvegicus) (UniProt P42260); experiment: Inhibition of rat recombinant GluR6 expressed in Xenopus oocytes assessed as inhibition of domoate-induced evoked current at 3 uM by two electrode voltage clamp method; assay type: cell-based; settings: Oocyte; summary of the method: as §1
# Glutamate receptor ionotropic, kainate 2 (Rattus norvegicus), sequence (P42260 whole entry): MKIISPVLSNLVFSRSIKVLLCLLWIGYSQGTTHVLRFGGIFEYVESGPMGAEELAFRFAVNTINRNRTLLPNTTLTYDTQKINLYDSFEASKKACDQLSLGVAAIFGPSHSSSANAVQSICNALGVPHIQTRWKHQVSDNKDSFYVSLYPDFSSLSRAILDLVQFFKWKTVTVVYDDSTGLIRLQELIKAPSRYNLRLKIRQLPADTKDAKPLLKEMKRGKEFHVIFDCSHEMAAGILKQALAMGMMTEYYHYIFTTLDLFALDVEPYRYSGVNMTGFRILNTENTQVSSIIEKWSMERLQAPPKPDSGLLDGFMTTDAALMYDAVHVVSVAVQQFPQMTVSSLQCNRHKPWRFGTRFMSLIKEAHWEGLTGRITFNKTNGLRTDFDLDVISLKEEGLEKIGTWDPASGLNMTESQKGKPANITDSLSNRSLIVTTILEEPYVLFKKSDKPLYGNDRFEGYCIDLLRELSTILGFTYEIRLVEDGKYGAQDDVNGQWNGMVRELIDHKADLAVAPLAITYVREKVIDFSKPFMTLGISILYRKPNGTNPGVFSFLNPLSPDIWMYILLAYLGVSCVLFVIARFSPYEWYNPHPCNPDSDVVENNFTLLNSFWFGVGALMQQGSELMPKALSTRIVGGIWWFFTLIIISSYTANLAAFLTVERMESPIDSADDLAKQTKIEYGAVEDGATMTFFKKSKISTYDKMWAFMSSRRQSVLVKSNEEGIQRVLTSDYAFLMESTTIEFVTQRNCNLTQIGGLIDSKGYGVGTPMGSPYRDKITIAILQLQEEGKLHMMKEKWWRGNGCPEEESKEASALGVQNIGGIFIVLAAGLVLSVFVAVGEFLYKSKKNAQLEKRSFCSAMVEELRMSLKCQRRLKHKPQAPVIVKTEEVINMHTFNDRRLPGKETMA
# Mus musculus [8] = experiment: Plasma concentration in C57BL/6 mouse at 30 mg/kg, ip; assay type: ADME, organism-based; parameters: dose 30 mg/kg, route intraperitoneal; settings: in vivo
# Rattus norvegicus [9] = experiment: Anticonvulsant activity in Sprague-Dawley rat assessed as inhibition of electroshock-induced tonic hind limb extension at 100 mg/kg, ip administered 30 mins before electroshock; assay type: functional, organism-based; parameters: dose 100 mg/kg; settings: Hindlimb; summary of the method: as §2
# Plasma = experiment: Half life in rat plasma at 30 mg/kg, ip by LC-MS/MS analysis; assay type: ADME, organism-based; parameters: dose 30 mg/kg, route intraperitoneal; settings: in vivo
# Summary of the method: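 Fasted rats (n = 3 per dose) given 30 mg/kg ip in 2% dimethyl acetamide/98% 5% hydroxypropyl cyclodextrin. Plasma sampled at several time points up to 240 min and extracted with 5 volumes of cold acetonitrile. Parent compound measured by LC-MS/MS (MRM) against a standard curve to give plasma t1/2.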
# [10] = target: Glutamate receptor ionotropic, kainate 2 (Rattus norvegicus) (UniProt P42260); experiment: Inhibition of rat recombinant GluR6/KA1 expressed in Xenopus oocytes assessed as inhibition of AMPA-induced evoked current at 3 uM by two electrode voltage clamp method; assay type: cell-based; settings: Oocyte; summary of the method: as §1
# [11] = Ratio of drug level in rat brain to plasma by LC-MS/MS analysis; assay type: ADME
# Summary of the method: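 Rats (n = 3 per dose) received a 4 mg/kg single iv bolus via the tail vein or 30 mg/kg ip, in 2% dimethyl acetamide/98% 5% 2-hydroxypropyl cyclodextrin, after an overnight fast. Plasma was taken at 5–240 min. Brain was homogenized in 50 mM phosphate buffer. Samples were extracted with 5 volumes of cold acetonitrile and read by LC-MS/MS (MRM) against a standard curve.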
# [12] = target: Glutamate NMDA receptor; Grin1/Grin2c (Rattus norvegicus) (UniProt P35439+Q00961); experiment: Inhibition of rat recombinant NR1/NR2C receptor expressed in Xenopus oocytes assessed as inhibition of glutamate and glycine-induced evoked current at 3uM by two electrode voltage clamp method; assay type: cell-based; settings: Oocyte
# Mus musculus [13] = experiment: Neuroprotective effect against middle cerebral artery occlusion-induced transient focal ischemia in C57BL/6 mouse at 30 mg/kg, ip administered 30 mins before occlusion; assay type: functional; settings: route intraperitoneal
# Summary of the method: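 Male C57BL/6 mice, 3–5 months, under 2% isoflurane at 37 °C. Left MCA occluded with an intraluminal suture for 30 min, confirmed by laser Doppler flow below 20%. Injection ip (10 mL/kg) given 30 min before occlusion. After 24 h, brains cut into 2 mm sections and stained with 2% TTC; infarct volume thresholded and edema-corrected. Operator blinded; Mann–Whitney test.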
# hERG (KCNH2) = hERG (KCNH2) (Homo sapiens, UniProt Q12809); experiment: (§3) Displacement of [3H]astemizole from human ERG expressed in HEK293 cells; settings: human, HEK293 cells expressing human ERG, probe [3H]astemizole
# [14] = target: Voltage-gated inwardly rectifying potassium channel KCNH2 (Homo sapiens, UniProt Q12809); experiment: as §3
# Voltage-gated inwardly rectifying potassium channel KCNH2, sequence (Q12809 whole entry): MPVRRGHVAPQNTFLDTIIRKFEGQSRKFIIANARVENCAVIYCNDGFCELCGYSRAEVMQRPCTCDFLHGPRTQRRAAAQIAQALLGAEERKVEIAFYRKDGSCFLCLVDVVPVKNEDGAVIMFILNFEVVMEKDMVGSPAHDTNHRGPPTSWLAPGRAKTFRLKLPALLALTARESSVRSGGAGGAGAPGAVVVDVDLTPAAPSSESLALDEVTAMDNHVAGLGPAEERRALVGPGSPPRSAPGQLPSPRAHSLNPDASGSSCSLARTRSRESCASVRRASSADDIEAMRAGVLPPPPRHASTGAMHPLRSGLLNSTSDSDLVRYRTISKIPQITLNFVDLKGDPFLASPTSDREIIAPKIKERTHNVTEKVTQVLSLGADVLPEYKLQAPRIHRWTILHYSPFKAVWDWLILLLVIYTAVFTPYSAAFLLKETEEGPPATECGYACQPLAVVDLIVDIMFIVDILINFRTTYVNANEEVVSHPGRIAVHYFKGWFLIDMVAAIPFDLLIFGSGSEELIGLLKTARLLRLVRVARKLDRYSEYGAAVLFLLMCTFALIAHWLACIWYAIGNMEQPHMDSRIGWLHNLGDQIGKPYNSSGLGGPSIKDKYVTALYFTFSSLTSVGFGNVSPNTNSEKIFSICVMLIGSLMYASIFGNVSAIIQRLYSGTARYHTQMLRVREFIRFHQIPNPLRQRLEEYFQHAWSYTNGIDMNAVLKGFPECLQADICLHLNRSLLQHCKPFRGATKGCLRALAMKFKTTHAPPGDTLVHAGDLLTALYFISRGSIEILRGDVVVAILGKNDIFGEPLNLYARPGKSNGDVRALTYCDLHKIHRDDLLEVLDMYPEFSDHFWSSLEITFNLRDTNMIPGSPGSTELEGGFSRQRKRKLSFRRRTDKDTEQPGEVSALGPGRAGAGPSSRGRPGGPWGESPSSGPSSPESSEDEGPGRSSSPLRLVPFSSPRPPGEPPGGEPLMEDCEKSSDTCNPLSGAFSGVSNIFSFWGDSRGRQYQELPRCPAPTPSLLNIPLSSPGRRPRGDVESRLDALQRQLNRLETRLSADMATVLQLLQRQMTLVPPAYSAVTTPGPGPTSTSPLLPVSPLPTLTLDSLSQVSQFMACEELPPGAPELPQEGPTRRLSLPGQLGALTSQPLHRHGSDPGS
# [15] = target: Sodium-dependent noradrenaline transporter (Homo sapiens, UniProt P23975); experiment: Binding affinity to norepinephrine transporter
# Sodium-dependent noradrenaline transporter, sequence (P23975 whole entry): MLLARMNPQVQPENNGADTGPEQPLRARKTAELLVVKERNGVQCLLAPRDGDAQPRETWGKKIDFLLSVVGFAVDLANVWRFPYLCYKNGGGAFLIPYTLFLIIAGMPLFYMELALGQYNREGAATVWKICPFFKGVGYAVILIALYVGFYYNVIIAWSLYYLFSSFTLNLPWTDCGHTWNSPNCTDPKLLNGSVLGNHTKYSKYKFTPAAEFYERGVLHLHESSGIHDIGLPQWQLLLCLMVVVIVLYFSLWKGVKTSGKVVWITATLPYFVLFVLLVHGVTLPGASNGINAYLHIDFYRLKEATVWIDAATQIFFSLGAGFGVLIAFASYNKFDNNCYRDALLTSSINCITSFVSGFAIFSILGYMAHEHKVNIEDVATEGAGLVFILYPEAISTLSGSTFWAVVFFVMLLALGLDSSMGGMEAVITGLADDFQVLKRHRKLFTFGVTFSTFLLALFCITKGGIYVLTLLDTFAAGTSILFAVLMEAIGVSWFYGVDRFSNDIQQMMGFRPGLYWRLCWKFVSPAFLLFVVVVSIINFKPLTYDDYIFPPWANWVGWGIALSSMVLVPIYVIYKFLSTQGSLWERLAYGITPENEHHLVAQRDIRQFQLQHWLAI
# Rattus norvegicus [16] = experiment: Effect on locomotor activity in Sprague-Dawley rat at 300 mg/kg, ip; assay type: functional, organism-based; parameters: dose 300 mg/kg
# Summary of the method: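 Sprague–Dawley rats, 100–200 g, habituated to the room for ≥30 min. Basal activity recorded for 1 h in infrared photobeam activity chambers. Animals then dosed ip and returned to the chamber for 2 h; total horizontal activity recorded. Daily controls were vehicle (negative) and 0.3 mg/kg MK-801 ip in saline (positive). ANOVA with Dunnett's post hoc test.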
# [17] = Protein binding in human plasma; assay type: ADME, cell-free; settings: read-out: PPB (converted)
# [18] = target: Glutamate NMDA receptor; Grin1/Grin2a (Rattus norvegicus) (UniProt P35439+Q00959); experiment: Inhibition of rat recombinant NR1/NR2A receptor expressed in Xenopus oocytes assessed as inhibition of glutamate and glycine-induced evoked current at 3uM by two electrode voltage clamp method; assay type: cell-based; settings: Oocyte
# Mus musculus [19] = species on record: Mus musculus; experiment: Inhibition of mouse NR2B(deltaATD) mutant receptor
# [20] = Inhibition of N-type calcium channel
# [21] = target: Glutamate NMDA receptor; Grin1/Grin2b (Rattus norvegicus, UniProt P35439+Q00960); experiment: Inhibition of rat recombinant NR1/NR2B receptor expressed in Xenopus oocytes assessed as inhibition of glutamate and glycine-induced evoked current by two electrode voltage clamp method; assay type: cell-based, Oocyte
smiles,measurement,setting,value
CS(=O)(=O)Nc1ccc(OC[C@@H](O)CNCCc2ccc(Cl)c(Cl)c2)cc1,Activity,[1],inactive
same,Activity,[2],inactive
same,inhibition,Mus musculus [3],102%
same,Activity,Rattus norvegicus [4],inactive
same,concentration,Brain,170 nM
same,Activity,[5],inactive
same,IC50,[6],500 nM
same,Activity,[7],inactive
same,concentration,Mus musculus [8],1000 nM
same,Activity,Rattus norvegicus [9],Active
same,t1/2,Plasma,1.1 h
same,Activity,[10],inactive
same,Ratio,[11],< 0.05
same,Activity,[12],inactive
same,Activity,Mus musculus [13],>30%
same,IC20,hERG (KCNH2),> 174 nM
same,IC50,[14],730 nM
same,IC50,[15],500 nM
same,Activity,Rattus norvegicus [16],inactive
same,fraction unbound,[17],0.02
same,Activity,[18],inactive
same,Activity,Mus musculus [19],inactive
same,IC50,[20],> 5000 nM
same,IC50,[21],50 nM
